Source: ChEMBL document CHEMBL5653606 (J Pharmacol Exp Ther, 2011)
Activity calls are given as the source filed them.

Tests used:
[1] = molecular target: T1, Fatty-acid amide hydrolase 1 (Homo sapiens, UniProt O00519); assay: Inhibition of human FAAH assessed as kinact/Ki ratio incubated for 1 min in presence of glutamate dehydrogenase by 384-well format microplate reader assay
T1 sequence (O00519 whole entry): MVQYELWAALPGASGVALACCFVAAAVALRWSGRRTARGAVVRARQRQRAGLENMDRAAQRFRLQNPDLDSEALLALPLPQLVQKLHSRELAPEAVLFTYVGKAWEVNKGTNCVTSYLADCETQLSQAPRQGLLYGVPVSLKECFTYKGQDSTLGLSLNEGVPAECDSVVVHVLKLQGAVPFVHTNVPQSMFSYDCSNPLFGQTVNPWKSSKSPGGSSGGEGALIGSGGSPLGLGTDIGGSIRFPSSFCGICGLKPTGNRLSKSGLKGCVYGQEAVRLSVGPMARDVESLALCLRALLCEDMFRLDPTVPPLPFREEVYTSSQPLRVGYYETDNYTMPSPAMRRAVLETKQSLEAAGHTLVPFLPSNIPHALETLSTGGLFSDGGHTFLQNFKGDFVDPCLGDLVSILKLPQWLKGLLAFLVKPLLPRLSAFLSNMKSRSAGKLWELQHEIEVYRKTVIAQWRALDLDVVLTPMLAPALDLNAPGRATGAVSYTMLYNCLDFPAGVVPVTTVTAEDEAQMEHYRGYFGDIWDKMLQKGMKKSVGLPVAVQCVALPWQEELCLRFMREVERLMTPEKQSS

Rattus norvegicus [2] = assay: Antihyperalgesic activity in MIA induced Sprague-Dawley rat assessed as increased joint compression thresholds at 0.3 to 3 mg/kg, po administered for 1 day and measured after 2 to 4 hrs; type: functional, organism-based; details: dose 0.3-3 mg/kg
Outline: (§1)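 Male Sprague-Dawley rats (220–270 g), isoflurane-anesthetized, given 2 mg MIA in 0.9% saline (50 μl) intra-articular into the knee. From day 14, oral dosing at 10 ml/kg once daily for 3 days in 4% 2-hydroxypropyl-β-cyclodextrin/1% ethanol in 0.01 M HCl. Celecoxib 30 mg/kg in 0.5% methylcellulose twice daily. Joint compression threshold by digital Randall-Selitto at 2 and 4 h postdose on days 1 and 3; n = 10/group.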

[3] = Brain concentration in rat at 1 mg/kg, po administered for 4 hrs by LC/MS analysis; type: ADME, organism-based; details: read-out: Ct
Outline: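 Rats dosed orally at 1 mg/kg. Plasma and brain concentrations measured at 1, 2, 4, 8 and 24 h.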

[4] = molecular target: T2, Fatty-acid amide hydrolase 1 (Mus musculus) (UniProt O08914); assay: Inhibition of FAAH in mouse brain at 10 uM in presence of FP-rhodamine by competitive activity-based protein profiling method; type: tissue-based
T2 sequence (whole entry): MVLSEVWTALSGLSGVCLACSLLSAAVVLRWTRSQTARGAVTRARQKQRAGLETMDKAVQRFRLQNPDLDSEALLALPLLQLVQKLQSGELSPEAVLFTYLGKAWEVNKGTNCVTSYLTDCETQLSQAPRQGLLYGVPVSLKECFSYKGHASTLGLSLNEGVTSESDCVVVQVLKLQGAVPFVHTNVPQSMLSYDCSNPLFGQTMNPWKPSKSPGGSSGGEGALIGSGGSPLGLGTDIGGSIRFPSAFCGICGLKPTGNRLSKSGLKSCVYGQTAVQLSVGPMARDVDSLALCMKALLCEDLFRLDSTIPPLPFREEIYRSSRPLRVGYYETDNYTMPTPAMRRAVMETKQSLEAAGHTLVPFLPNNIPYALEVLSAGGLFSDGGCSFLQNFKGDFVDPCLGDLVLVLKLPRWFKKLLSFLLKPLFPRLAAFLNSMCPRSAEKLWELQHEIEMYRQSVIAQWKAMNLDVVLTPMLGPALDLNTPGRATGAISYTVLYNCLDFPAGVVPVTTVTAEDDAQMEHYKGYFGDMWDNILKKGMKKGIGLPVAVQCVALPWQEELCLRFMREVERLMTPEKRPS
Outline: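 Competitive ABPP on human and mouse brain, liver and heart proteomes (membrane and soluble fractions), exposed to compound at 10 or 100 μM or to DMSO. Serine hydrolases were then labeled with FP-rhodamine. Gels were read by fluorescence scanning, and loss of band labeling (FAAH or other hydrolases by kDa) was judged.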

[5] = Tmax in rat at 5 mg/kg, po measured upto 24 hrs by LC/MS analysis; type: ADME, organism-based; details: in vivo
Rattus norvegicus [6] = assay: Antihyperalgesic activity in MIA induced Sprague-Dawley rat assessed as effect on pain behaviour in contralateral knee joint at 0.3 to 3 mg/kg, po administered once daily for 3 consecutive days; type: functional, organism-based; details: dose 0.3-3 mg/kg, time 3.0 day; outline: as §1
[7] = molecular target: T3, Fatty-acid amide hydrolase 1 (Rattus norvegicus, UniProt P97612); assay: Inhibition of rat FAAH assessed as kinact/Ki ratio incubated for 1 min in presence of glutamate dehydrogenase by 384-well format microplate reader assay
T3 sequence (P97612 whole entry): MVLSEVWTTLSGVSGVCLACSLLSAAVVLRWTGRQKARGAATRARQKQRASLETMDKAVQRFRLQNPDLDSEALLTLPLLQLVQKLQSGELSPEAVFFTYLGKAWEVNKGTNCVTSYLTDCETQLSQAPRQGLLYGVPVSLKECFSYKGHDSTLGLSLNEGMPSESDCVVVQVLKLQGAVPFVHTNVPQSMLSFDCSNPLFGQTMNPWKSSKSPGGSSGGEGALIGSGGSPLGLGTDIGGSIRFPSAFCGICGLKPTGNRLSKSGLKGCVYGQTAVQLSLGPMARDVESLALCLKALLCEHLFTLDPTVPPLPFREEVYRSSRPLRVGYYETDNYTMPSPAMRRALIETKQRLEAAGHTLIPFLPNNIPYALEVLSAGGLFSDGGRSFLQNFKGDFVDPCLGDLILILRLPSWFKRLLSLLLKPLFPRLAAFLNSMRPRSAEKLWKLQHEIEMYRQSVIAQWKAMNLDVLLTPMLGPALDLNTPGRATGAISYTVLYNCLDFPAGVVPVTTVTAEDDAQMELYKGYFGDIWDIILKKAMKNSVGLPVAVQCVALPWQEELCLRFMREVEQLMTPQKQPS

[8] = molecular target: T4, Fatty-acid amide hydrolase 1 (Rattus norvegicus) (UniProt P97612); assay: In vivo inhibition of FAAH in CFA induced Sprague-Dawley rat brain at 1 mg/kg, po measured for 1 to 24 hrs; type: functional, organism-based; details: time 1-24 hrs
T4 sequence (whole entry): T3 sequence (P97612 whole entry)
Outline: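 Brain and blood leukocyte membrane fractions from CFA rats after oral dosing. FAAH activity measured with 3H-labeled AEA substrate, quantifying released 3H-ethanolamine; n = 3 rats/group. Time course sampled at 1, 2, 4, 8, 24 h after 1 mg/kg.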

Mus musculus = assay: Antinociceptive activity in C57BL6/J mouse assessed as effect in body temperature at 1 to 10 mg/kg, po administered for 4 hrs; type: functional, organism-based; details: dose 1-10 mg/kg
Outline: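 Male C57BL/6J mice, 7 weeks old, n = 8/group, dosed orally at 1 or 10 mg/kg in PEG 300 (4 ml/kg). Tetrad tested 4 h postdose: locomotor activity, tail-immersion thermal nociception, catalepsy (assessed 60 s), body temperature. Means ± S.E.M. versus vehicle.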

[9] = molecular target: T4, Fatty-acid amide hydrolase 1 (Rattus norvegicus); assay: In vivo inhibition of FAAH in CFA induced Sprague-Dawley rat plasma assessed as elevation of OEA level at 1 mg/kg, po measured for 1 to 24 hrs; type: functional, organism-based; details: time 1-24 hrs

IC50 [1]: 50.4 nM
concentration at 4 h [3]: 870 nM
inhibition [4]: Active
Tmax [5]: 2 h
IC50 [7]: 43.1 nM
inhibition [8]: Active
inhibition [9]: Active
SMILES: O=C(Nc1cccnn1)N1CCC(=Cc2cccc(Oc3ccc(C(F)(F)F)cn3)c2)CC1
Activity (Rattus norvegicus [2]): Active
Activity (Rattus norvegicus [6]): inactive
Activity (Mus musculus): Non-Toxic
